An excerpt weighted towards active compounds, which were near 2.3% of everything screened.
Calpain2 inh – inhibitors of pig calpain II, primary screen, biochemical, fluorogenic peptide substrate, 1536-well; AID 1236, 2008; 0.37% of 220,000 active; purified calpain II, 30 min; inhibition, % at 16 µM;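 active = inhibition above about 50%, limit read from the data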
NPY-Y1 antag – NPY-Y1 receptor antagonists, primary screen, cell-based; inhibition, % at 3.6 µM; HEK293-CNG Y1 cells, membrane potential fluorescence; NPY at EC95, then isoproterenol; Neuropeptide Y receptor type 1 (Homo sapiens), P25929; 1% of 200,000 active; AID 1040, 2008;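 active = inhibition above the campaign mean inhibition of all tested compounds plus 3 SD, cut at about 20% in these data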
Target sequence (P25929 whole entry, looked up): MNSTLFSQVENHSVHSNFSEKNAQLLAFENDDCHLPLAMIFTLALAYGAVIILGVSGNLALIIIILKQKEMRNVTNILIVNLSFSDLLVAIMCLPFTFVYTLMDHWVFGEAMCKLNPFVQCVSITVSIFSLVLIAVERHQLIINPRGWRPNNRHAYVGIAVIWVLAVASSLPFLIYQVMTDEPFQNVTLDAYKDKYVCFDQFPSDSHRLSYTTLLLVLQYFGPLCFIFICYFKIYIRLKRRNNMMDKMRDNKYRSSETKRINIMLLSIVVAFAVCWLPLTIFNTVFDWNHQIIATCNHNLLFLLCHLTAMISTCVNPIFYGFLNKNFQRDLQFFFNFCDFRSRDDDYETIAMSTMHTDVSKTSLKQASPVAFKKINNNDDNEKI
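Material: HEK293 cells co-expressing NPY Y1 receptor and cyclic-nucleotide gated channel. Timing: compound incubation 1 h at room temperature, readout 45 min post-stimulation. Signal: fluorescence, membrane potential probe.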
NPY1 pot ag – NPY-Y1 receptor potentiators or agonists, primary screen, cell-based; NPY-Y1 expressing cells, potentiator/agonist activation; activation, % at 3.6 µM; 0.37% of 220,000 active; in the data active = activation above about 33%, passing the limit was not always enough;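 also: cells stimulated with NPY at EC10 then isoproterenol at EC100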
Tb hexokinase – Trypanosoma brucei hexokinase 1 inhibitors, primary screen, biochemical, G6PDH-coupled NADH absorbance, MLSCN library; recombinant TbHK1, G6PDH-coupled NADH A340; hexokinase 1 [Trypanosoma brucei]; 0.11% of 220,000 active; inhibition, % at 10 µM;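 active = inhibition of 50% or more in the single-dose primary screen; inactive = inhibition below 50%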
NPY-Y2 PAM-ag – NPY-Y2 potentiators or agonists, primary screen, cell-based. activation, % at 3.6 µM. 0.45% of 220,000 active. cells expressing NPY-Y2, potentiator/agonist read-out; in the data active = activation above about 27%;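 also: cells stimulated with NPY near EC25 plus isoproterenol at EC100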
NPY Y2 blocker – NPY-Y2 receptor antagonists, primary screen, cell-based | Neuropeptide Y receptor type 2 (Homo sapiens), P49146 | NPY-Y2 expressing cells, antagonist mode | inhibition, % at 2.7 µM | 0.99% of 140,000 active; in the data active = inhibition above about 17%
NPY-Y1 pot conf – NPY-Y1 potentiators or agonists, confirmation, cell-based; shares compounds with NPY1 pot ag; cell-based NPY-Y1 potentiator/agonist assay; activation, % at 3.6 µM; 20% of 280 active; in the data active = activation above about 45%;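 also: cells challenged with NPY at its EC10 plus isoproterenol stimulus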
NPY-Y2 counter – NPY-Y2 potentiators or agonists, counter-screen for NPY-Y1 potentiator project, cell-based, fluorescence | shares compounds with NPY1 pot ag | HEK293-CNG cells, membrane-potential fluorescence (FLIPR), 1536-well | activation, % at 3.6 µM | 20% of 280 active | AID 1649, 2009; in the data active = activation above about 33%
NPY-Y1 agonist – NPY-Y1 direct agonists without NPY, confirmation, counter-screen for NPY-Y1 potentiator project, cell-based, fluorescence; shares compounds with NPY1 pot ag; HEK293 Y1-CNGC, membrane potential fluorescence, agonist mode; activation, % at 3.6 µM; 50% of 280 active; AID 1697, 2009;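 active = percent activation above the mean of DMSO-only control wells plus 3 SD of those wells, cut at about 18% in these data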;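 also: cells challenged with isoproterenol plus Ro 20-1724 with no NPY in test wells; Y1 agonism lowers isoproterenol-driven cAMP and reduces probe fluorescence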
NPY-Y2 agonist – NPY-Y2 direct agonists without NPY, counter-screen for NPY-Y1 potentiator project, cell-based, fluorescence; shares compounds with NPY1 pot ag; AID 1698, 2009; 67% of 280 active; HEK293 Y2-CNGC, membrane potential fluorescence, agonist mode; activation, % at 3.6 µM;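 active = activation above the solvent-only control wells' mean plus 3 SD, cut at about 11% in these data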;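 also: agonism lowers cAMP so well fluorescence drops in active wells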
CNGC inh 2 – CNGC cAMP sensor activity inhibitors, counter-screen for NPY-Y1 potentiator/agonist project, cell-based, HEK293-CNG parental, membrane potential fluorescence, Y1 set | 42% of 280 active | shares compounds with NPY1 pot ag | isoproterenol cAMP | inhibition, % at 3.6 µM;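 active = inhibition above the mean of stimulated solvent-only control wells plus 3 SD, cut at about 22% in these data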
Of the large screens only hits and unclear results are named; the others gave an inactive call (follow-up assays come after a bar, where shown).

Cc1ccc(-c2nc(Nc3ccc(N4CCOCC4)cc3)c3ccccc3n2)cc1	NPY1 pot ag 53 (no result: NPY-Y1 antag, NPY Y2 blocker) | NPY-Y1 pot conf 51 | NPY-Y2 counter 42 | NPY-Y1 agonist 58 | NPY-Y2 agonist 45 | CNGC inh 2 58
Nc1ccccc1Nc1ccccc1	NPY1 pot ag 38 | NPY-Y1 pot conf inactive | NPY-Y2 counter inactive | NPY-Y1 agonist inactive | NPY-Y2 agonist inactive | CNGC inh 2 24
CCOc1ccc(C(=O)Nc2ccc(N3CCN(C)CC3)cc2)cc1Br	NPY1 pot ag 37 | NPY-Y1 pot conf inactive | NPY-Y2 counter inactive | NPY-Y1 agonist 23 | NPY-Y2 agonist 22 | CNGC inh 2 26
Cc1occc1C(=O)NN1C(=O)C2C3CCC(O3)C2C1=O (configuration not stated)	none
O=C(Nc1ccccc1N1CCCCC1)c1ccc(Cl)c([N+](=O)[O-])c1	NPY1 pot ag 51 (no result: NPY Y2 blocker) | NPY-Y1 pot conf 45 | NPY-Y2 counter 39 | NPY-Y1 agonist 29 | NPY-Y2 agonist 38 | CNGC inh 2 34
Cn1c(COc2ccccc2)nnc1SCC(=O)NNC(=O)C1CCCCC1	none (no result: NPY Y2 blocker)
Cc1cc(=O)[nH]c(N/N=C/c2ccc(OC(=O)c3cccnc3)cc2)n1	none (no result: NPY Y2 blocker)
O=C(CSc1nc2cc(C(F)(F)F)ccc2n1Cc1ccccc1)NC1CCS(=O)(=O)C1 (configuration not stated)	NPY1 pot ag 48 | NPY-Y1 pot conf 91 | NPY-Y2 counter 63 | NPY-Y1 agonist 78 | NPY-Y2 agonist 53 | CNGC inh 2 72
Cc1ccc(S(=O)(=O)Nc2csc(C)c2C(=O)O)cc1	none (no result: NPY-Y1 antag, NPY Y2 blocker)
CC1c2[nH]c3ccccc3c2CCN1C(=O)Nc1ccccc1 (configuration not stated)	NPY1 pot ag 47 | NPY-Y1 pot conf inactive | NPY-Y2 counter inactive | NPY-Y1 agonist inactive | NPY-Y2 agonist inactive | CNGC inh 2 inactive
CCOC(=O)c1cnc2ccc(C(=O)OC)cc2c1Nc1ccc2c(c1)OCCO2	none
O=C(Nc1ccccc1)Nc1cc(OCC(F)(F)F)cc(OCC(F)(F)F)c1	NPY1 pot ag 46 | NPY-Y1 pot conf inactive | NPY-Y2 counter inactive | NPY-Y1 agonist inactive | NPY-Y2 agonist 25 | CNGC inh 2 25
N#Cc1c(-n2cccc2/C=N/O)sc2c1CCCC2	NPY1 pot ag 44 | NPY-Y1 pot conf inactive | NPY-Y2 counter inactive | NPY-Y1 agonist inactive | NPY-Y2 agonist inactive | CNGC inh 2 inactive
COc1cc2c(cc1NC(=O)C(C)OC(=O)C1CC(=O)N(Cc3ccco3)C1)oc1ccccc12 (configuration not stated)	NPY1 pot ag 124 | NPY-Y1 pot conf inactive | NPY-Y2 counter inactive | NPY-Y1 agonist inactive | NPY-Y2 agonist 16 | CNGC inh 2 inactive
Cc1[nH]n(-c2ccc([N+](=O)[O-])cc2)c(=O)c1C=NCCN1CCN(C(=O)c2cccc(F)c2)CC1	NPY1 pot ag 47 | NPY-Y1 pot conf inactive | NPY-Y2 counter inactive | NPY-Y1 agonist inactive | NPY-Y2 agonist inactive | CNGC inh 2 inactive
Cc1[nH]c2ccccc2c1C(=O)CN1C(=O)NC(C)(c2ccc(Cl)cc2Cl)C1=O (configuration not stated)	NPY1 pot ag 56 | NPY-Y1 pot conf inactive | NPY-Y2 counter inactive | NPY-Y1 agonist 32 | NPY-Y2 agonist 18 | CNGC inh 2 27
O=c1c2oc3nc4c(cc3c2ncn1CCCc1ccccc1)CCCC4	none (no result: NPY-Y1 antag, NPY Y2 blocker)
Cc1ccc(NC(=O)Nc2ccc3c(c2)C(=O)OC3)cc1Cl	none (no result: NPY-Y1 antag, NPY Y2 blocker)
COc1ccccc1/C=C/C(=O)OCC(=O)NCCC1=CCCCC1	none (no result: NPY Y2 blocker)
Oc1ccccc1CNc1nc2ccccc2n1CCN1CCCCC1	none
CCCC(=O)c1ccc(N2CCN(C(=O)c3ccccc3Br)CC2)c(F)c1	NPY1 pot ag 34 | NPY-Y1 pot conf inactive | NPY-Y2 counter inactive | NPY-Y1 agonist inactive | NPY-Y2 agonist inactive | CNGC inh 2 inactive
C/C(=C\C(=O)c1ccc(F)cc1)NCc1ccc2c(c1)OCO2	none
CC1OC(Nc2ccc(N=Nc3ccccc3)cc2)C(O)C(O)C1O (configuration not stated)	NPY1 pot ag 38 (no result: NPY Y2 blocker) | NPY-Y1 pot conf inactive | NPY-Y2 counter inactive | NPY-Y1 agonist 27 | NPY-Y2 agonist 37 | CNGC inh 2 inactive
CCc1cc(CNC(=O)CCc2nnc(CCCc3ccccc3)o2)on1	none (no result: NPY Y2 blocker)
CC(=O)N(c1cccc(Cl)c1)c1nc(C)cc(C)c1C#N	none (no result: NPY-Y1 antag, NPY Y2 blocker)
COc1ccc(C(C)=O)cc1CSc1nc2ccccc2c(=O)n1-c1ccccc1	none
COC(=O)c1sc(-c2ccc(C(C)(C)C)cc2)cc1NC(=O)c1ccccc1C(=O)O	NPY1 pot ag 63 (no result: NPY-Y1 antag, NPY Y2 blocker) | NPY-Y1 pot conf 46 | NPY-Y2 counter inactive | NPY-Y1 agonist 39 | NPY-Y2 agonist 12 | CNGC inh 2 24
O=C(O)/C=C/c1ccc(S(=O)(=O)NCc2ccco2)cc1	NPY1 pot ag 64 (no result: NPY Y2 blocker) | NPY-Y1 pot conf inactive | NPY-Y2 counter inactive | NPY-Y1 agonist inactive | NPY-Y2 agonist inactive | CNGC inh 2 inactive
COc1cc2[nH]c(Cl)c([N+](=O)[O-])c2cc1OC	none (no result: NPY-Y1 antag, NPY Y2 blocker)
COC(=O)c1ccc(NC(=O)Cn2c(-c3nonc3N)nc3ccccc32)cc1	none (no result: NPY Y2 blocker)
Cc1ccccc1-n1nc(C(=O)c2cccs2)cc(-c2nc3ccccc3[nH]2)c1=N	NPY1 pot ag 48 | NPY-Y1 pot conf 73 | NPY-Y2 counter 65 | NPY-Y1 agonist 62 | NPY-Y2 agonist 66 | CNGC inh 2 62
